Shown are actives, neighbours in structure and some others; about 3% of the full set was active somewhere.
5HT1E antag – 5-HT1E receptor antagonists, primary screen, cell-based, HTS; 5-hydroxytryptamine receptor 1E (Homo sapiens), P28566; CHO 5-HT1E Ga15 NFAT-bla reporter, FRET, antagonist; inhibition, % at 6 µM; 65,000 compounds, 0.99% hits; AID 571, 2007;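 active = inhibition above a set limit, the mean inhibition across every tested compound plus 3 SD, cut at about 29% in these data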;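 also: signal is the 460 over 535 nm emission ratio of beta-lactamase substrate; 0% = agonist plus DMSO wells and 100% = wells without agonist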
HTR1E agonist – 5-HT1E receptor agonists, primary screen, cell-based, HTS; 65,000 compounds, 0.69% hits; activation, % at 6 µM; AID 574, 2007; 5-hydroxytryptamine receptor 1E (Homo sapiens), P28566; CHO 5-HT1E Ga15 NFAT-bla reporter, FRET; 0% DMSO wells, 100% control agonist wells;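 active = activation above a set limit, the screen-wide mean activation plus 3 SD, cut at about 8.5% in these data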;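 also: 100% = positive control agonist at 1 µM giving full maximal response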
S1P1 ag-PAM – S1P1 agonists and agonism potentiators, primary screen, cell-based, primary and confirmation screens, CRE-bla reporter | S1P1 CRE-bla cells, forskolin, beta-lactamase FRET, potentiator mode; S1P1 agonist co-added at EC20, 2 nM; 100% = saturating reference agonist, 0% = basal | activation, % at 9.5 µM | Sphingosine 1-phosphate receptor 1 (Homo sapiens), P21453 | 56,000 compounds, 0.57% hits;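 active = activation above a cutoff set at the mean activation of all tested compounds plus 3 SD, cut at about 54% in these data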;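 also: forskolin at 4 µM as EC80 and the EC20 agonist is SEW2871; 100% = SEW2871 at its EC100 plus forskolin at EC80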
5-HT1A blocker – human 5-HT1a receptor antagonists, primary screen, cell-based, CHO, Ga15 NFAT-bla reporter. CHO 5-HT1a Ga15 NFAT-bla reporter, antagonist mode. inhibition, % at 10 µM. 62,000 compounds, 0.68% hits;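 active = inhibition above the mean of all tested compounds plus 3 SD, cut at about 43% in these data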;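 also: receptor stimulated by 5-CT agonist at 100 nM near EC80; beta-lactamase reporter measured by ratiometric fluorescence of a cleavable substrate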
S1P3 ag – human S1P3 receptor agonists, primary screen, cell-based, primary and confirmation, NFAT-BLA reporter. Sphingosine 1-phosphate receptor 3 (Homo sapiens), Q99500. S1P3 NFAT-BLA reporter cells, agonism, FRET ratio; relative to 1 µM S1P, basal subtracted. activation, % at 4.5 µM. 60,000 compounds, 0.1% hits. AID 373, 2006;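 active = activation above the screen-wide mean plus 3 SD, cut at about 4.5% in these data, passing the limit was not always enough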
Target sequence (Q99500 whole entry, looked up): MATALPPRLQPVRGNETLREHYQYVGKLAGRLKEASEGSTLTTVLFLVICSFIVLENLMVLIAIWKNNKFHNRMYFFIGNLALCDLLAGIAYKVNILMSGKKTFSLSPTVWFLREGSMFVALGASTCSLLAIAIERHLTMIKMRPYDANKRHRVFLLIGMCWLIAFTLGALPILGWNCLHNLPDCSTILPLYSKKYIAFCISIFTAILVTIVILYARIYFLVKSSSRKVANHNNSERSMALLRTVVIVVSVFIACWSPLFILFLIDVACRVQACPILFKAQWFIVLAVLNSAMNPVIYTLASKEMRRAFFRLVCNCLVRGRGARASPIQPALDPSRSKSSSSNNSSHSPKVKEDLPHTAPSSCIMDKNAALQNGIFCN
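Material: Human S1P3 NFAT-BLA reporter CHO cells | Incubation: Overnight plating, 4 h compound 37 °C, 2 h substrate RT | Signal: FRET β-lactamase substrate fluorescence, excitation 405 nm, 460/535 nm emission ratio, background-subtracted | Compound: 4.5 µM final, single dose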
5HT1a ag – human 5-HT1a receptor agonists, primary screen, cell-based, CHO, Ga15 NFAT-bla reporter. CHO 5-HT1a Ga15 NFAT-bla reporter, FRET ratio; 0% basal, 100% maximal reference agonist. 65,000 compounds, 0.56% hits. 5-hydroxytryptamine receptor 1A (Homo sapiens), P08908. activation, % at 10 µM;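 active = activation above the screen-wide mean activation plus 3 SD, cut at about 19% in these data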;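 also: 0% = DMSO wells and 100% = 5-CT at EC100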
Starred values were filed as active, the others as inactive; x = no result shown.

SMILES | 5HT1E antag | HTR1E agonist | S1P1 ag-PAM | 5-HT1A blocker | S1P3 ag | 5HT1a ag
COc1ccccc1N1CCN(c2nc(C)nc3c2oc2ccccc23)CC1 | 58* | 2 | -14 | 67* | -1 | -2
COCCN(C(=O)c1ccccc1)c1nnc(-c2cccnc2)s1 | -7 | 0 | 62* | -1 | 0 | -3
COc1ccc(C2C=C(c3cccs3)Nc3nc(CCCO)nn32)cc1 (configuration not stated) | 37* | -1 | 27 | 28 | 0 | -5
N#Cc1sc2nc3c(c(-c4ccco4)c2c1N)CCCC3 | 31* | 1 | -71 | -20 | -1 | -2
Nc1nonc1-c1nc2ccccc2n1Cc1ccc(F)cc1Cl | 18 | 0 | 1 | 63* | -1 | -3
CCN(Cc1ccccc1)C(c1cccs1)c1nnnn1C1CCCCC1 (configuration not stated) | 7 | 0 | -11 | 44* | -1 | -1
COc1ccccc1NC(=O)c1cc2ccc(O)cc2o/c1=N\O | 17 | 1 | -4 | 7 | 0 | 3
COc1cc2[nH]c3c(N4CCN(c5ccc(Cl)cc5)CC4)ncnc3c2cc1OC | 7 | 2 | 2 | -8 | -2 | 2
CCOC(=O)c1c(C)oc(/N=C/c2ccccc2O)c1C#N | 12 | -1 | 6 | 11 | -1 | -6
Cc1cc(N2CCOCC2)nc(NCc2ccccc2)n1 | 33* | 0 | 59* | 4 | -2 | -4
Cn1c(=O)c2c(nc(Oc3ccc4c(c3)OCO4)n2Cc2ccc(Br)cc2)n(C)c1=O | -9 | 0 | 5 | x | -2 | 40*
COc1ccccc1NC(=O)c1ccc(NC(=O)CSc2nnnn2C)cc1 | -1 | 1 | 7 | 1 | 0 | -1
CCn1c(=O)cc(SCC(=O)NCCCN2CCN(c3ccccc3F)CC2)c2ccccc21 | -11 | 1 | -11 | 69* | -2 | 8
c1ccc(-c2cccc(-c3ccccn3)n2)nc1 | 45* | -2 | -5 | 59* | -2 | -2
CCOC(=O)CC1=C(C(=O)OCC)C(c2ccc(C)o2)C(C#N)=C(N)O1 (configuration not stated) | 35* | -1 | 18 | 53* | -1 | 0
Cc1cc(C)c2c(=O)[nH]c(=O)n(Cc3ccccc3)c2n1 | 17 | 0 | -4 | -4 | 0 | -3
CCC(=O)NCCc1cc2cc(C)c(C)cc2[nH]c1=O | -1 | 0 | -18 | 1 | -1 | 224*
COc1ccccc1NC(=O)NCc1ccc2c(c1)OCO2 | -4 | 2 | -15 | 6 | 0 | -1
Cc1ccc(-n2c(SCC(N)=O)nnc2-c2cccnc2)c(C)c1 | 1 | -1 | 3 | -8 | -2 | -3
Cc1ccccc1S(=O)(=O)Cc1ccc(C(=O)N2CC(C)CC(C)C2)o1 (configuration not stated) | -2 | 1 | -4 | -1 | 0 | -1
Cn1cc(CC(=O)N2CCN(c3ccc(Cl)cc3)CC2)c2ccccc21 | 2 | 1 | x | 11 | x | 0
Cc1cc(C)nc(SC2=CS(=O)(=O)c3ccccc32)n1 | 28 | 1 | 43 | 28 | -1 | 0
Cc1oc(-c2ccc(Cl)cc2)nc1CN1CCCC(C(=O)NCc2ccccn2)C1 (configuration not stated) | -2 | 1 | 5 | 2 | 0 | 1
CCN=c1scc(-c2ccc3c(c2)NC(=O)CO3)n1N=C1CCCC1 | 1 | 0 | 64* | -1 | -1 | -2
COC(=O)Cn1nc(-c2ccccc2)c2ccccc21 | -3 | 0 | 12 | 10 | -1 | -4
SMILES | 5HT1E antag | HTR1E agonist | S1P1 ag-PAM | 5-HT1A blocker | S1P3 ag | 5HT1a ag
CN(C)c1ccc(/C=C/C(O)=C2/C(=O)N(C)C3(C)CC2c2ccccc2O3)cc1 (configuration not stated) | 53* | 3 | -6 | 54* | -1 | 12
CCOC(=O)N1CCC(NC(=O)c2ccc(CS(=O)(=O)c3ccc(OC)cc3)o2)CC1 | 23 | 0 | 26 | 0 | -2 | -2
CC1=CC(C)C2C(=O)N(CCCN(C)C)C(=O)C2C1 (configuration not stated) | 7 | 0 | x | -12 | 0 | -1
COc1ccc(-c2noc(CSc3nnc(CCc4ccccc4)n3-c3ccccc3)n2)cc1OC | 7 | 0 | 3 | 43* | -1 | 4
CC(=O)Nc1nc2n(n1)C(c1ccc(F)cc1)C=C(c1ccccc1)N2 (configuration not stated) | 25 | -1 | 30 | 20 | 0 | 0
Oc1ccc(N2CCN(C(c3cccs3)c3nnnn3CCc3ccccc3)CC2)cc1 (configuration not stated) | 2 | -3 | 12 | 24 | -1 | -1
COC(=O)c1ccc(NC(=O)CCn2cccc2)cc1 | -6 | 9.6* | -7 | 4 | -1 | -2
CCCCC(c1nnnn1C1CCCC1)N1CCN(C2CCCCC2)CC1 (configuration not stated) | 5 | 0 | -5 | 50* | 0 | -1
Cc1ccc2c(c1)c1c(n2CC(O)Cn2c(C)nc3ccccc32)/C(=N\O)CCC1 (configuration not stated) | -25 | 0 | -43 | 28 | 0 | -4
COc1ccc2ncn(-c3ccccc3)c2c1 | 16 | -1 | 68* | 23 | -2 | -4
O=c1nc2n(c3cc(Cl)c(S(=O)(=O)N4CCOCC4)cc13)CCCCC2 | 1 | 0 | 15 | -8 | 0 | 0
CC(=O)N1CCc2cc(C(=O)CN3CCN(c4cccc(Cl)c4)CC3)ccc21 | -2 | 26* | 12 | 18 | -1 | 14
O=C(CSc1ccccc1)Nc1ccccc1N1CCOCC1 | 9 | -1 | -40 | -3 | 0 | -4
Cc1c(C)[n+](=O)c(-c2cccs2)c(C)n1[O-] | 1 | 0 | x | -4 | -1 | 1
COc1cccc(C2=CC(c3ccc(C)cc3)n3ncnc3N2)c1 (configuration not stated) | 29* | 0 | 4 | 29 | -1 | 0
CN1/C(=C\C(=O)c2ccco2)C(C)(C)c2ccccc21 | 6 | 1 | 26 | 19 | 2 | 4
COc1cc(C(=O)Nc2ccc(OCC(=O)O)cc2)cc(OC)c1OC | -15 | -1 | 2 | -6 | -1 | 1

Compound activity (PubChem)
